CFTR F508del cor = F508del CFTR correction, initial screen, CFBE line, single point. CFBE cells, YFP halide quenching; stimulated with forskolin plus potentiator P3; % fluorescence drop versus neutral controls. activity (quench increase), % at 7.58 µM. 0.36% of 350,000 active;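 active means mean added fluorescence quench of at least 8% versus neutral control, with both replicates also reaching 8%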;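 further: cells transiently co-express mutant CFTR-F508del with the halide-sensitive YFP; corrector assay measuring rescue of mutant channel to the surface after 24 h compound exposure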
ARNT TACC3 PPI = disruptors of ARNT/TACC3 protein interaction, primary screen, biochemical, AlphaScreen, single concentration. inhibition, % at 9.99 µM. Transforming acidic coiled-coil-containing protein 3 (Homo sapiens), Q9Y6A5. 0.66% of 390,000 active. AlphaScreen His-ARNT PAS-B/GST-TACC3 binding, luminescence; TACC3 fragment carries E629A point mutation;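 active means mean inhibition of replicates at least 50% and at least half of replicates each reaching 50%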
PGC1a acetyl inh = inhibitors of PGC1a acetylation signal, primary screen, cell-based, U2OS, AlphaScreen, inhibitor mode; AlphaScreen anti-acetyl-lysine; with virally co-expressed GCN5 acetyltransferase; inhibition, % at 15.6 µM; 0.17% of 350,000 active; AID 651687, 2012;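 active means every replicate shows inhibition of at least 40%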
CAL PDZ FP-1 = untagged CAL PDZ binding inhibitors, primary screen, biochemical, fluorescence polarization, HTS; Golgi-associated PDZ and coiled-coil motif-containing protein (Homo sapiens), Q9HD26; inhibition, % at 24.9 µM; purified CAL PDZ, TMR-peptide fluorescence polarization, 1 h; 0.92% of 300,000 active;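 active means mean inhibition of at least 30% with at least half of replicates also reaching 30%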
miR122 inh = miR-122 Renilla sensor signal increase in Huh7, primary screen, miR-122 inhibitor project, cell-based, single point, plate reader | Huh7 miR-122 Renilla luciferase sensor, 48 h; neutral wells = 0, positive control = 100 | activation (reporter increase), % at 12.5 µM | 0.3% of 340,000 active | AID 602342, 2012;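 active means mean replicate activation score at least 90 and every replicate individually at or above 90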;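 further: higher luciferase means less miR-122 activity so hits act as miR-122 inhibitors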
CAL PDZ FP-2 = CAL PDZ peptide-binding inhibitors, primary screen, biochemical, fluorescence polarization, Cer-tagged CAL PDZ, HTS; Golgi-associated PDZ and coiled-coil motif-containing protein (Homo sapiens), Q9HD26; purified CAL PDZ, TMR-peptide fluorescence polarization, 1 h; inhibition, % at 20 µM; 0.02% of 330,000 active;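 active means highest replicate inhibition of at least 40%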
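Test system: tagged CAL PDZ domain / Buffer or medium: sodium phosphate/NaCl buffer pH 7.4 with TCEP, IgG, Thesit / Reagent: TMR-labelled reporter peptide T*-PRC34 bound in PDZ groove / Compound dosing: single point, 20 µM / Schedule: 1 h incubation at room temperature before polarization reading / Technique: fluorescence polarization (mP) / Benchmarks: unlabelled peptide, DMSO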
Large screens that a line does not name were inactive. Rows were chosen to be rich in hits. Some 1.7% of all compounds tested hit in one or more screens of this group.

O=C(O)COC(=O)Cc1ccccc1Nc1c(Cl)cccc1Cl	CFTR F508del cor 16.5
CO[C@@]12[C@@H]3N[C@@H]3CN1C1=C(C(=O)C(N)=C(C)C1=O)[C@@H]2COC(N)=O	CFTR F508del cor 14
c1ccc2c(c1)ccc1nnnn12	miR122 inh 168
O=C(NCc1cccnc1)c1cc(C2CCCCN2C(=O)OCc2ccccc2)on1 (stereo unspecified)	none (no result: ARNT TACC3 PPI, CAL PDZ FP-1, CAL PDZ FP-2)
COc1ccc(CN(C)C[C@H]2OCCCC[C@@H](C)Oc3ccc(NC(=O)Nc4ccc(F)cc4)cc3C(=O)N([C@@H](C)CO)C[C@H]2C)cc1	none (no result: CAL PDZ FP-1, CAL PDZ FP-2)
CC(C)(C)c1nnc(NC(=O)Nc2ccc(Cl)cc2)s1	none (no result: ARNT TACC3 PPI, PGC1a acetyl inh, miR122 inh)
CC1(CNC(=O)C(=O)NCC2(C)CO2)CO1 (stereo unspecified)	CAL PDZ FP-1 40.6
CCCCn1c(O)c(N=Nc2ccccc2O)c2ccccc21	CAL PDZ FP-1 37
CN(C)CC(=O)N[C@H]1CC[C@H](CCNC(=O)Nc2ccc(C(F)(F)F)cc2)O[C@H]1CO	none (no result: CAL PDZ FP-1, miR122 inh, CAL PDZ FP-2)
O=C(Nc1ccccc1)c1cc([N+](=O)[O-])ccc1Cl	none
COc1ccc(S(=O)(=O)Nc2ccc(N3CCOCC3)cc2)cc1	none (no result: CAL PDZ FP-1)
O=C(C[C@@H]1C[C@@H]2c3cc(NS(=O)(=O)c4ccccc4)ccc3O[C@@H]2[C@@H](CO)O1)N1CCCCC1	none (no result: CAL PDZ FP-1, CAL PDZ FP-2)
CC(C)CC(=O)NC(=S)Nc1cccc(NC(=O)c2ccccc2Cl)c1	none (no result: CFTR F508del cor, PGC1a acetyl inh)
O=C1c2ccccc2C(=O)N1C1CCN(Cc2cccc(OCCO)c2)CC1	none (no result: ARNT TACC3 PPI, CAL PDZ FP-1, miR122 inh, CAL PDZ FP-2)
O=c1cc(N2CCN(c3ccc(F)cc3)CC2)[nH]c(=O)n1C1CCCCC1	none (no result: CFTR F508del cor)
CC(=O)Oc1ccc(N2C(=O)C3C(C2=O)C(C(=O)c2ccc(Cl)cc2)N2CCCC32)cc1 (stereo unspecified)	none (no result: miR122 inh)
O=C(NNS(=O)(=O)c1ccccc1)c1ccccc1-n1cccc1	CAL PDZ FP-1 41
O=[N+]([O-])/C(C=Nc1ccccc1O)=C\Nc1ccccc1O	CAL PDZ FP-1 35
Cc1ccc(S(=O)(=O)Nc2c(C)ccc3nsnc23)cc1	miR122 inh 138 (no result: CFTR F508del cor)
COc1ccc(C)cc1N(CC(=O)NC1CCCC1)C(=O)Cn1nnc(-c2ccc(C)o2)n1	CAL PDZ FP-1 103
COc1ccc(NS(=O)(=O)c2ccc(/C=C/C(=O)O)cc2)cc1S(=O)(=O)N1CCOCC1	CAL PDZ FP-1 44
COc1ccc(S(=O)(=O)Nc2ccc(S(=O)(=O)N3CCOCC3)cc2)cc1	miR122 inh 160 (no result: CFTR F508del cor, ARNT TACC3 PPI, PGC1a acetyl inh)
CC(C)c1ccc(S(=O)(=O)N2CCN(C(=O)c3cccc(F)c3)CC2)cc1	CAL PDZ FP-1 46 (no result: CFTR F508del cor)
CCN(Cc1ccccc1)c1ccc(/C=N/N=C(N)N)cc1	CFTR F508del cor 9.9 (no result: PGC1a acetyl inh)
CC(C)(C)c1ccc(CCC2OCC(C[N+]3(C)CCOCC3)O2)cc1 (stereo unspecified)	PGC1a acetyl inh 73
CCCN1C(=O)N(C)C(N(O)C(=O)NC)C1(C)C (stereo unspecified)	CAL PDZ FP-1 39 (no result: CFTR F508del cor)
COc1ccccc1C(=O)Nc1onc(C)c1C#N	CFTR F508del cor 18.2 (no result: CAL PDZ FP-1, miR122 inh)
CCOC(=O)c1cnc(Cc2ccccc2)[nH]c1=O	none (no result: PGC1a acetyl inh)
O=c1cc(O)n(C2CCCCCC2)c(=O)[nH]1	ARNT TACC3 PPI active
COCCN(C(=O)c1ccco1)c1nnc(-c2ccc(F)cc2)s1	CAL PDZ FP-1 40
